The values below come from ChEMBL document CHEMBL3120121, “Insights on pregnane-X-receptor modulation. Natural and semisynthetic steroids from Theonella marine sponges” (Eur J Med Chem, 2014).

The structures appear in SMILES notation. pEC50: −log10 of the molar value.

As a reminder, the pEC50 is −log10 of the EC50, conventionally taken in molar units.

Holding throughout (format): cell-based
Series [1] has as its target T1, Nuclear receptor subfamily 1 group I member 2 (Homo sapiens, UniProt O75469).
T1 sequence (O75469 whole entry): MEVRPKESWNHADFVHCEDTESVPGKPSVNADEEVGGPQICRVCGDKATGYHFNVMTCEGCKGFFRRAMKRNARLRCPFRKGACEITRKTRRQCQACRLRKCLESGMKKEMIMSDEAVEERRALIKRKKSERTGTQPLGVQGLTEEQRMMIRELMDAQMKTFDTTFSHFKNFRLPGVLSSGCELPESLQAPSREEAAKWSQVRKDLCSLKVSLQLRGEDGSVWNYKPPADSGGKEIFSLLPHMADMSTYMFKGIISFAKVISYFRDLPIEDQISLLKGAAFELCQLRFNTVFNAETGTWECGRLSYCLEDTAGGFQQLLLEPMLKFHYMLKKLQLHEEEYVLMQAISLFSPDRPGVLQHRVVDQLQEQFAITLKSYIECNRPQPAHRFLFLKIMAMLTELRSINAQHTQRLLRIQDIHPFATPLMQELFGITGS
Nature of the series: Agonist activity at human full-length PXR transfected in human HepG2 cells co-transfected with pSG5-RXR assessed as induction of transactivation by dual-luciferase reporter gene assay. Particulars: for Activity: human, hepg2; call rule not given here. Summed up: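 HepG2 cells grown at 37 °C in MEM with Earle's salts, 10% FBS, 1% L-glutamine, 1% penicillin/streptomycin, seeded at 5 × 10^4 cells/well. Cotransfected with pSG5-hPXRT1, pSG5-RXR, pGL4.70-Renilla and pGL3(henance)PXRE reporter. Treated with rising concentrations (1, 10, 50) with rifaximin as positive control. Dual-luciferase readout; firefly RLU divided by Renilla RLU; EC50 from concentration–response curve.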

The target in series [2] is T1, Nuclear receptor subfamily 1 group I member 2. The series is described as follows: Partial agonist activity at human full-length PXR transfected in human HepG2 cells co-transfected with RXR assessed as reversal of rifaximin-induced transactivation at 50 uM after 18 hrs by luciferase reporter gene assay. Particulars: hepg2, 18 h. Summed up: (§1)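 HepG2 cells cotransfected with pSG5-hPXRT1, pSG5-RXR, pCMV-βgal and pGL3(henance)PXRE reporter. At 24 h post-transfection, primed 18 h with compound at 50 plus rifaximin at 10 (antagonist mode). Luciferase luminescence measured in lysates and normalized to β-galactosidase activity. Significance p < 0.05 vs rifaximin.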

Series [3] shares this target. Nature of the series: Antagonist activity at human full-length PXR transfected in human HepG2 cells co-transfected with pSG5-RXR assessed as reversal of rifaximin-induced transactivation at 10 to 25 uM after 18 hrs by luciferase reporter gene assay. To be noted: hepg2, 18 h. The essentials: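 Dose–response antagonism test in a luciferase reporter assay: transfected HepG2 cells received compound at 10, 25 or 50 together with rifaximin 10 to assess reversal of rifaximin-driven PXR transactivation.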
For orientation: Reporter assays use an easily measured gene product as a stand-in for the process of interest.

Series [4] shares this target. Nature of the series: Antagonist activity at human full-length PXR transfected in human HepG2 cells co-transfected with pSG5-RXR assessed as reversal of rifaximin-induced transactivation at 50 uM after 18 hrs by luciferase reporter gene assay. Particulars: hepg2, 18 h. Summed up:
as §1

`CC(C)[C@H](C)CC[C@@H](C)[C@H]1CCC2=C3CC[C@H]4[C@H](C)[C@H](O)CC[C@]4(C)[C@H]3CC[C@@]21C`: in series [1], the negative logarithm of the EC50 (pEC50) was 4.74 and the Activity result is “Dose-dependent effect”. Also, in series [2], the outcome was Active.
On to `C=C1[C@@H](O)CC[C@@]2(C)[C@H]1CCC1=C3CC[C@H]([C@H](C)CCC=C(C)C)[C@@]3(C)CC[C@@H]12`, for which, in series [1], the negative-log EC50 (pEC50) was 4.68 and the Activity result was “Dose-dependent effect”. Also, the outcome in series [2] was Active.
With `CC(C)[C@H](C)CC[C@@H](C)[C@H]1CCC2=C3CC[C@H]4[C@@H](C)[C@@H](O)CC[C@]4(C)[C@H]3CC[C@@]21C`, the Activity entry in series [3] is given as “Not Active”; in series [2], “Active”; in series [4], “Active”.
